Screening data as filed in PubChem BioAssay.
DENV2 CPE rescue: inhibitors of DENV2 cytopathic effect; DENV2-infected cells, cytopathic effect rescue, plate reader; CPE inhibition, % at 9.99 µM; 1.7% of 350,000 active; AID 651640; in the data active = CPE inhibition above about 20%, passing the limit was not always enough; inconclusive = no clear call, values can overlap the other calls; tested in BHK-21 cells;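 note: 0% = median of neutral control wells and 100% = median of positive control wells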
AF4-AF9 inh: blocks AF4 peptide binding to human AF9; inhibition, % at 10 µM; 0.47% of 350,000 active; P42568; AlphaScreen, biotin-AF4 peptide binding to FLAG-AF9;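 active = every replicate reaching a set inhibition limit, whatever the replicate mean, cut at about 25% in these data; inconclusive = mean inhibition reaches that limit but some replicates miss it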;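 note: 0% = plate neutral control median and 100% = total signal loss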
Target sequence (P42568 whole entry, looked up): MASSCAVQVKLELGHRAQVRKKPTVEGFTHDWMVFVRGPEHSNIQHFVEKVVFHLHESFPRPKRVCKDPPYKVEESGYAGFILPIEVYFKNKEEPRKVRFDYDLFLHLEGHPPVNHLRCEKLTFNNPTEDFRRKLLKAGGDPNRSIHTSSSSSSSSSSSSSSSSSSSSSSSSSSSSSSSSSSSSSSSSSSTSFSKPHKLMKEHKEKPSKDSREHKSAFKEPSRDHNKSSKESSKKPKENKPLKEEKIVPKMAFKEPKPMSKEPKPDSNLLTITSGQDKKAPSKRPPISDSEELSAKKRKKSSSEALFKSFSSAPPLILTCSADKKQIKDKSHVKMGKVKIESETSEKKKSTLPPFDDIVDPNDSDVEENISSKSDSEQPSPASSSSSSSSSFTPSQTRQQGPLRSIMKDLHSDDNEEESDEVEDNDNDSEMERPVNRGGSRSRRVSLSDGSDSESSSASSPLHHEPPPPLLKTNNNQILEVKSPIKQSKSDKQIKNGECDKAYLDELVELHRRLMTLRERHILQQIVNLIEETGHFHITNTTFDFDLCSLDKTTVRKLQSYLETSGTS
S100A4 MyoIIA: blocks human S100A4 binding to myosin IIA peptide; 0.14% of 360,000 active; S100A4/TAMRA-MyoIIA peptide fluorescence polarization; inhibition, % at 10.7 µM; AID 652163;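 active = mean inhibition of at least 70% across replicates, with every replicate also reaching that level; inconclusive = mean inhibition reaches 70% but some replicates fall short; inactive = mean inhibition below 70%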
Target sequence (P26447 whole entry, looked up): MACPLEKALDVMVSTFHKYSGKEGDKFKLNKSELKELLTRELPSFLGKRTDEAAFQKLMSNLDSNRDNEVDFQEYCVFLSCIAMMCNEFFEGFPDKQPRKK
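Test system – S100A4 monomer (human) · Compound – single-point compound testing · Schedule – 5 min incubation before reading · Probe or stimulus – TAMRA-labelled myosin IIA heavy-chain peptide probe, 5 nM · Benchmarks – neutral control DMSO, positive control TFP · Medium – Calcium-containing HEPES buffer, pH 7.2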
Cneo AK release: Cryptococcus neoformans lysis via adenylate kinase release; 0.2% of 360,000 active; C. neoformans lysis, adenylate kinase release luminescence, 4 h; normalised: neutral wells 0, clomiphene wells 100; lysis activity, % at 15 µM; AID 651654;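 active = mean lysis activity across replicates of at least 80%, whatever share of replicates individually reach that level; inactive = mean lysis activity below 80%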
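Material: C. neoformans cells; Schedule: 4 h static compound exposure, 37 °C, read 1 h post-reagent; Measured by: adenylate kinase release luminescence; Read-out: signal increase indicating cell lysis; Controls: Clomiphene as positive lysis control.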
rRNA inh HTS: inhibitors of bacterial rRNA selective over humanized ribosomes | E. coli WT GFP vs humanized-ribosome RFP mutants, fluorescence, 24 h; hits give low values; DMSO median 0, no signal -100 | GFP signal change (wild-type ribosome), % (concentration not given with the values) | 1.6% of 350,000 active;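 active = significant combined selectivity score with lowered wild-type GFP, culture density cut under 30%, mutant RFP and density less affected; inactive = any of these conditions unmet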
PfHsp90 yeast 2: reduces growth (ATP signal) of yeast expressing P. falciparum Hsp90; inhibition, % at 9.4 µM; AID 504621; S. cerevisiae expressing PfHsp90, BacTiter-Glo ATP, 48 h; yeast lacking PDR1 and PDR3 efflux regulators; 0.32% of 310,000 active;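 active = every replicate shows inhibition above about 80%, whatever the replicate mean, limit read from the data; inconclusive = mean inhibition reaches the set limit but some replicate falls short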;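 note: 0% = DMSO neutral controls and 100% = 20 µM radicicol positive controls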
An asterisk follows results filed as active; u = inconclusive; x = no result given; ! = not confirmed by another sample. Hits are enriched below; roughly 3.2% of the tested compounds scored in any of these assays.

SMILES	DENV2 CPE rescue	AF4-AF9 inh	S100A4 MyoIIA	Cneo AK release	rRNA inh HTS	PfHsp90 yeast 2
COc1cccc(S(=O)(=O)Nc2ccc3c(c2)OC[C@H](C)NC[C@H](C)[C@@H](OC)CN(C)C3=O)c1	19.0	-1.1	-9.6	x	2.8	x
C[C@H](O)C#Cc1ccc2c(c1)O[C@@H](CN(C)C(=O)C1CCC1)[C@H](C)CN([C@H](C)CO)S2(=O)=O	-6.1	-2.2	-21.8	-2.1	-0.6	x
O=C(NCC[C@H]1CC[C@@H](NC(=O)C2CCCC2)[C@@H](CO)O1)c1ccc(F)cc1	12.9	-1.6	-1.9	1.6	-2.7	x
C[C@@H]1CCCCO[C@H](CN(C)C(=O)c2ccccc2)[C@@H](C)CN([C@@H](C)CO)C(=O)c2cc(NC(=O)c3ccccc3)ccc2O1	-0.5	-6.2	-0.2	96.4*	-15.4	x
COc1cc(/C=N/NS(=O)(=O)c2ccc(C(C)(C)C)cc2)cc([N+](=O)[O-])c1O	12.1	-1.8	6.3	x	-36.2*	-70.2
Cc1noc(C)c1S(=O)(=O)Nc1ccc2c(c1)CC(=O)N([C@H](C)CO)C[C@H](C)[C@@H](CN(C)S(=O)(=O)c1cn(C)cn1)O2	-3.5	0.8	10.3	110.4*	1.2	x
CC(C)(C)c1ccc(/C=N/Nc2ccc(C(=O)O)cc2)cc1	1.7	5.6	3.3	-8.4	0.5	-17.5
C[C@H](CO)N1C[C@H](C)[C@H](CN(C)Cc2ccc3c(c2)OCO3)Oc2ccc(NC(=O)Nc3ccc(F)cc3)cc2C1=O	1.2	8.7	3.6	41.2	-2.3	x
CCCc1cc(=O)oc2c(C)c(OS(C)(=O)=O)ccc12	x	x	x	5.4	x	15.0
O=C(O)/C=C/C(=O)Nc1nc(-c2ccc3ccccc3c2)cs1	0.8	x	6.4	x	-33.6*	0.0
O=C(NCCOC(=O)Nc1cccc2ccccc12)OCc1ccccc1	7.6	-6.8	3.3	-2.5	-33.5*	6.0
COc1ccc2c3c(n(C)c2c1)[C@H](CO)N(C(=O)C1CCOCC1)CC31CN(C(=O)C2CC2)C1	21.9*	-16.3	-3.5	x	8.1	x
COc1ccc(-c2noc3c2-c2nc(-c4ccccc4C)sc2CC3)cc1	19.1	-2.5	7.5	x	13.8	x
CO[C@@H]1CN(C)C(=O)c2cc(NS(=O)(=O)c3cccc(C)c3)ccc2OC[C@@H](C)NC[C@H]1C	14.8	-5.9	8.4	103.9*	2.8	x
CCC(=O)N[C@H]1CC[C@@H](CC(=O)NCC2CCCCC2)O[C@H]1CO	3.8	-1.3	-5.7	0.9	2.9	x
CN1CCN(C2CN(Cc3ccccc3)S(=O)(=O)C2)CC1 (configuration not stated)	-14.3	0.4	1.8	-1.3	12.0	x
CC(C)CN(C(=O)c1cc(Cl)nc2ccccc12)c1c(N)n(Cc2ccccc2)c(=O)[nH]c1=O	55.9*	-1.9	5.3	1.0	-1.9	3.2
N/C(=N\OC(=O)c1ccc(Cl)cc1[N+](=O)[O-])c1cccnc1	-4.7	1.0	6.2	x	-21.8*	-17.9
C[C@H](CO)N1C[C@H](C)[C@H](CN(C)C(=O)Cc2ccccn2)Oc2ncc(C#CC3CC3)cc2C1=O	24.7*	-3.2	37.9	-9.3	4.8	x
Cc1ccc(S(=O)(=O)N(C)C[C@@H]2Oc3ncc(-c4ccccc4)cc3C(=O)N([C@@H](C)CO)C[C@H]2C)cc1	-4.0	-2.0	-3.5	-0.6	-18.6	x
COc1ccc(-c2ccc([C@@H]3[C@H]4CN(C(=O)NC(C)C)CCCCN4[C@H]3CO)cc2)cc1	-7.8	-2.4	-5.7	-1.4	1.2	x
CCC(=O)N[C@H]1C=C[C@@H](CC(=O)NCC2CCCCC2)O[C@@H]1CO	12.5	-1.1	2.0	3.0	0.9	x
Cc1ccc(O)c(-c2cc(C(=O)Nc3ccc(S(=O)(=O)Nc4nccc(C)n4)cc3)[nH]n2)c1	-0.1	-0.2	-11.9	-0.7	-28.6*	-0.4
CCNC(=S)N(CCc1c(C)[nH]c2ccc(F)cc12)Cc1cccnc1	6.3	10.6	-3.1	6.2	-26.9*	22.1
CC(=NNC(=S)N1CC2CCC(CC2)C1)c1ccncn1	-4.7	0.9	-0.7	x	3.1	111.4*
SMILES	DENV2 CPE rescue	AF4-AF9 inh	S100A4 MyoIIA	Cneo AK release	rRNA inh HTS	PfHsp90 yeast 2
O=C(Nc1sc2c(c1C(=O)NCCCO)CCCC2)c1ccccc1	0.4	-4.0	1.4	0.7	-6.6	-26.5
O=C(O)[C@H]1CCCC[C@H]1C(=O)Nc1ccc(Nc2ccccc2)cc1	x	x	x	-1.4	x	11.7
Nc1ccc(Nc2ccc([N+](=O)[O-])cc2[N+](=O)[O-])cc1	-2.8	26.6*	-2.3	x	3.3	6.2
N=c1c2c3c(sc2ncn1Nc1ccccc1)CCC3	-8.3	x	-9.0	0.8	-17.2*	x
O=C(NC1CCC1)[C@@H]1[C@@H](CO)[C@@H]2Cn3c(ccc(/C=C/c4ccccc4)c3=O)[C@@H]2N1Cc1cncnc1	-3.5	-1.5	8.3	-0.5	-0.8	x
CC(=O)N(C)C[C@@H]1Oc2cc(C#Cc3ccccn3)ccc2S(=O)(=O)N([C@@H](C)CO)C[C@H]1C	8.2	-2.1	1.0	1.9	0.6	x
CC1CC(C)CN(C(=S)SCc2nc(N)nc(Nc3ccccc3)n2)C1 (configuration not stated)	4.0	-5.3	-2.3	x	-21.6*	1.1
COc1ccc(C(=O)NCCNc2nc3c(C)cccc3cc2C#N)cc1OC	28.8*	2.2	3.5	-1.2	6.0	-9.0
CCCN1C[C@@H](C)[C@@H](OC)CN(C)C(=O)c2cc(NC(=O)C3CCOCC3)ccc2OC[C@H]1C	26.2*	-3.0	4.0	-2.5	0.4	x
COc1cccc(S(=O)(=O)N2C[C@H](O)COC[C@@H]3O[C@H](CC(=O)N4CCN(C)CC4)CC[C@H]32)c1	-1.4	-2.6	9.0	-0.1	1.1	x
O=C(NCc1nc2ccccc2[nH]1)C1=C[C@H](C2CC2)C[C@H](OCc2ccc(CO)cc2)O1	-12.2	-5.2	1.5	80.6*!	6.6	-2.8
CCCc1cc(C(=O)Nc2cc(OC)ccc2OC)cs1	-4.8	-0.5	1.5	0.0	-31.9*	-12.5
COc1ccc(NC(=O)CN(C)CCOc2ccc(Cl)cc2)cc1OC	47.2*	1.4	1.2	4.1	-8.8	48.6
CCN1C(=O)S/C(=C/c2ccc(Sc3nc4ccccc4[nH]3)o2)C1=O	-10.6	3.6	15.6	3.4	-23.1*	0.2
C[C@@H]1CN([C@@H](C)CO)C(=O)c2cccc(NS(=O)(=O)c3cccs3)c2O[C@@H]1CN(C)Cc1ccncc1	-4.5	0.6	-30.0	-5.4	0.9	x
CCC(=O)N1CC2(C1)[C@H](c1ccc(-c3ccccc3C)cc1)[C@@H](CO)N2C(C)=O	-3.9	0.5	1.1	x	-1.0	x
COc1ccc(NC(=O)N[C@H]2CC[C@H](CCNC(=O)CCN3CCCCC3)O[C@@H]2CO)cc1	11.1	1.9	-12.8	-1.7	1.0	x
CCOC(=O)CSc1nc(C)c2cc(C)c(C)cc2n1	9.4	-4.3	-11.4	-1.2	x	1.0
COc1ccc(NC(=O)Nc2ccc3c(c2)C(=O)N([C@H](C)CO)C[C@@H](C)[C@@H](CN(C)S(=O)(=O)c2cccs2)O3)cc1	8.2	-0.5	-6.7	3.1	2.1	x
